The record followed here is ChEMBL document CHEMBL1123708, “Resolved cis- and trans-2-amino-5-methoxy-1-methyltetralins: central dopamine receptor agonists and antagonists” (1987).

By ED50 is commonly meant the dose at which the effect has come halfway, by size or by number of responders.

Test [1] concerns Rattus norvegicus. Description: In vivo DOPA accumulation in non pre-treated rat striatal system following s.c. administration. It counts as functional. To be noted: sc. In outline: (§1)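 Rats without pretreatment received test drug sc 65 min and NSD 1015 (100 mg/kg ip) 30 min before death, with saline controls. DOPA was measured in limbic or striatal tissue. Dose for half-maximal change was estimated from 4-5-dose curves (n = 3-5), maximal level as % of control.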

For test [2], the system named is Rattus norvegicus. Description: Locomotory activity was determined in non pretreated rats at a dose of 2.7 umol/kg by intraperitoneal administration.
Test [3] deals with Rattus norvegicus. Description: In vivo DOPA accumulation in non pre-treated rat limbic system following s.c. administration. It counts as functional. As to conditions: sc. The essentials:
as §1

In test [4] the test system is Rattus norvegicus. Description: Change in rectal temperature induced by DiPr-5,6-ADTN at a dose of 2.7 umol/kg of compound by subcutaneous administration. It counts as functional. The essentials:
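Rats received DiPr-5,6-ADTN at 0.25 μmol/kg sc, then the test compound sc (tested range 2.7–204 μmol/kg) 60 min later. Rectal temperature change was measured between 60 and 100 min after DiPr-5,6-ADTN. Values are mean ± SEM, n = 4, compared with DiPr-5,6-ADTN-only controls by Student's t test.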

Test [5] concerns Rattus norvegicus. Description: In vivo DOPA accumulation in reserpine pretreated rat limbic system after 1.4 umol/kg ip; I denotes inactive. It counts as functional, organism-based.
The test system of test [6] is Rattus norvegicus. Description: In vivo DOPA accumulation in reserpine pretreated rat striatum system after 1.4 umol/kg ip; I denotes inactive. It counts as functional, organism-based.
Test [7] has as its system Rattus norvegicus. Description: ((+)-UH-232) induced locomotor stimulation was determined in non pretreated rats at a dose of 52 umol/kg by subcutaneous administration. It counts as functional.
In test [8] the test system is Rattus norvegicus. Description: Locomotory activity was determined in non pretreated rats at a dose of 3.2 umol/kg by subcutaneous administration. It counts as functional. The essentials:
(§2)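 Untreated rats received test drug sc 5 min before a 30-min session in photocell motility meters, with accumulated counts recorded. Activity is expressed as percent of saline controls, mean ± SEM, n = 3-5. Gross behaviour was observed through a semitransparent mirror. Differences from saline controls were assessed by Student's t test.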

In test [9] the test system is Rattus norvegicus. Description: ((+)-UH-232) induced locomotor stimulation was determined in non pretreated rats at a dose of 13 umol/kg by subcutaneous administration. It counts as functional.
Test [10] concerns Rattus norvegicus. Description: Change in rectal temperature induced by DiPr-5,6-ADTN at a dose of 52 umol/kg of compound by subcutaneous administration. It counts as functional. The essentials:
(§3)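 Rats received DiPr-5,6-ADTN (0.25 μmol/kg sc) 100 min and test compound sc 40 min before death. Rectal temperature change (°C) was recorded between 60 and 100 min after DiPr-5,6-ADTN. Values are mean ± SEM, n = 4, with Student's t test vs DiPr-5,6-ADTN alone.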

Test [11] concerns Rattus norvegicus. Description: Change in rectal temperature induced by DiPr-5,6-ADTN at a dose of 13 subcutaneous administration. It counts as functional. In outline: as §3
For test [12], the target named is T1, Dopamine receptor (Rattus norvegicus) (UniProt P25115+P19020+P30729+P18901+P61169). Description: Ability to displace the Dopamine receptor agonist DiPr-5,6-ADTN from rat striatal binding sites in vivo at a dose of 52 umol/kg by subcutaneous administration. It counts as organism-based.
Test [13] has as its system Rattus norvegicus. Description: Change in rectal temperature induced by DiPr-5,6-ADTN at a dose of 3.2 umol/kg of compound by subcutaneous administration. It counts as functional. In outline: as §3
Test [14] deals with Rattus norvegicus. Description: Induced locomotor stimulation was determined in non pretreated rats at a dose of 3.2 umol/kg by subcutaneous administration. It counts as functional. The essentials:
as §2

The target in test [15] is T1, Dopamine receptor (Rattus norvegicus). Description: Ability to displace the Dopamine receptor agonist DiPr-5,6-ADTN from rat striatal binding sites in vivo at a dose of 13 umol/kg by subcutaneous administration. It counts as organism-based.
Test [16] shares this target. Description: In vivo displacement of DiPr-5,6-ADTN from Dopamine receptors in rat striatum. It counts as organism-based.
Test [17] relates to Rattus norvegicus. Description: Locomotory activity was determined in non pretreated rats at a dose of 52 umol/kg by subcutaneous administration. It counts as functional. The essentials:
as §2

The test system of test [18] is Rattus norvegicus. Description: Locomotory activity was determined in reserpine pretreated rats at a dose of 125 umol/kg by subcutaneous administration. Value is the accumulation counts/30 min. It counts as functional. The essentials: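 Rats were given reserpine 5 mg/kg sc 18 h beforehand, then test drug sc immediately before the activity session. Motor activity was recorded by photocells in motility meters as accumulated counts over 30 min, mean ± SEM, n = 3-4. Gross behaviour was watched for signs of stimulation. Reserpine-only controls were included.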

The test system of test [19] is Rattus norvegicus. Description: In vivo DOPA accumulation in reserpine pretreated rat limbic system by subcutaneous administration. It counts as functional. To be noted: sc. In outline:
(§4)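 Rats received reserpine (5 mg/kg sc) 18 h, test drug sc 60 min and NSD 1015 (100 mg/kg ip) 30 min before death, with saline controls. Limbic or striatal DOPA was measured. Dose for half-maximal decrease was estimated from 4-7-dose curves (n = 3-5), minimal level as % of control.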

The target of test [20] is T1, Dopamine receptor (Rattus norvegicus). Description: Ability to displace the Dopamine receptor agonist DiPr-5,6-ADTN from rat striatal binding sites in vivo at a dose of 52 uM/kg by subcutaneous administration. It counts as organism-based.
The test system of test [21] is Rattus norvegicus. Description: Induced locomotor stimulation was determined in non pretreated rats at a dose of 52 uM/kg by subcutaneous administration. It counts as functional. The essentials:
as §2

In test [22] the test system is Rattus norvegicus. Description: In vivo DOPA accumulation in reserpine pretreated rat striatum system by subcutaneous administration. To be noted: sc. It counts as functional. The essentials: as §4
For test [23], the target named is T1, Dopamine receptor (Rattus norvegicus). Description: Ability to displace the Dopamine receptor agonist DiPr-5,6-ADTN from rat striatal binding sites in vivo at a dose of 13 uM/kg by subcutaneous administration. It counts as organism-based.
Test [24] has as its system Rattus norvegicus. Description: In vivo DOPA accumulation in non pretreated rat limbic system by subcutaneous administration;. indicates 40-50% increase in limbic system after 52 umol/kg (sc). It counts as functional, organism-based. The essentials: as §1
The subject of test [25] is Rattus norvegicus. Description: Induced locomotor stimulation in non pre-treated rats by 13 umol/kg s.c. administration. It counts as functional.
In test [26] the test system is Rattus norvegicus. Description: In vivo DOPA accumulation in non pretreated rat striatum system by subcutaneous administration.; hr indicates 40-50% increase in limbic system after 52 umol/kg (sc). It counts as functional, organism-based. The essentials:
as §1

The subject of test [27] is Rattus norvegicus. Description: Change in rectal temperature induced by DiPr-5,6-ADTN at a dose of 13 umol/kg of compound by subcutaneous administration. It counts as functional. The essentials: as §3
Test [28] concerns Rattus norvegicus. Description: Induced locomotor stimulation in non pre-treated rats by 52 umol/kg s.c. administration. It counts as functional.
Test [29] relates to Rattus norvegicus. Description: Induced locomotor stimulation was determined in non pretreated rats at a dose of 52 umol/kg by subcutaneous administration. It counts as functional. In outline:
as §2

SMILES strings stand for the structures. Active and inactive are the calls of the source. The calls are words filed in the database; no cut-off is given here.

For the compound `O=C(CCCN1CCC(O)(c2ccc(Cl)cc2)CC1)c1ccc(F)cc1` [HALOPERIDOL], the ED50 in the test with Rattus norvegicus [1] and in the test with Rattus norvegicus [3] was 0.19 µmol/kg each time. In addition, the Activity with Rattus norvegicus [2] was determined as 3%. Besides, in the test on Rattus norvegicus [4], the Body temp change came out at 1.34 °C. The ED50 result in the test with Rattus norvegicus [5] and in the test with Rattus norvegicus [6] was “inactive” throughout.
With `COc1cccc2c1CC[C@@H](N(C)C)[C@H]2C`, the median effective dose (ED50) turned out to be 2.9 µmol/kg with Rattus norvegicus [1] and 2.2 µmol/kg in the test on Rattus norvegicus [3]. The Activity was found to be 8% with Rattus norvegicus [7]; 100% with Rattus norvegicus [8]; 15% in the test on Rattus norvegicus [9]; 62% with Rattus norvegicus [14]; 9% in the test on Rattus norvegicus [17]. Further, the Temperature is 0.28 °C in the test on Rattus norvegicus [10], 1.6 °C in the test with Rattus norvegicus [11] and -0.15 °C in the test on Rattus norvegicus [13]. Also, the Binding came to 14% in test [12], 40% in [15] and 60% in test [16].
In the case of `CCCN[C@H]1CCc2c(O)cccc2[C@H]1C`, the Activity in the test on Rattus norvegicus [18] is recorded as 26%; in the test on Rattus norvegicus [21] it was 80%. Besides, the median effective dose (ED50) was determined as 4 µmol/kg in the test on Rattus norvegicus [19] and 5 µmol/kg in the test with Rattus norvegicus [22]. In addition, the Body temp change in the test with Rattus norvegicus [10] is -0.45 °C. In addition, the Binding in test [20] amounted to 66%.
In [23], `CCCCN[C@@H]1CCc2c(O)cccc2[C@@H]1C` returned a Binding of 46%. The values for the Activity with Rattus norvegicus [8], in the test on Rattus norvegicus [25] and with Rattus norvegicus [28] were 89%, 80% and 76%, respectively. Moreover, the ED50 result with Rattus norvegicus [24] and with Rattus norvegicus [26] was “Weak activity” throughout. Further, the Body temp change in the test with Rattus norvegicus [27] was -0.93 °C.
For the compound `CCN(CC)[C@@H]1CCc2c(OC)cccc2[C@@H]1C`, the ED50 stood at 2.9 µmol/kg in the test on Rattus norvegicus [1] and 5.5 µmol/kg with Rattus norvegicus [3]. The Activity is recorded as 100% in the test on Rattus norvegicus [8], 40% with Rattus norvegicus [25], 46% in the test with Rattus norvegicus [28] and 14% with Rattus norvegicus [29]. The values for the Body temp change in the test on Rattus norvegicus [10] and with Rattus norvegicus [27] were 1.4 °C and 1.2 °C, respectively. For the same compound, the Binding in test [20] stood at 28%; in test [16] it was 44%.
